Experimental data from ChEMBL document CHEMBL2157934, “Pyrrolidinyl phenylurea derivatives as novel CCR3 antagonists” (Bioorg Med Chem Lett, 2012).
The source made the active and inactive calls. The calls are words filed in the database; no cut-off is given here.

Assays:
[1] = biological target: T1, C-C chemokine receptor type 3 (Homo sapiens, UniProt P51677); experiment: Antagonist activity at CCR3 receptor; format: functional
T1 sequence (P51677 whole entry): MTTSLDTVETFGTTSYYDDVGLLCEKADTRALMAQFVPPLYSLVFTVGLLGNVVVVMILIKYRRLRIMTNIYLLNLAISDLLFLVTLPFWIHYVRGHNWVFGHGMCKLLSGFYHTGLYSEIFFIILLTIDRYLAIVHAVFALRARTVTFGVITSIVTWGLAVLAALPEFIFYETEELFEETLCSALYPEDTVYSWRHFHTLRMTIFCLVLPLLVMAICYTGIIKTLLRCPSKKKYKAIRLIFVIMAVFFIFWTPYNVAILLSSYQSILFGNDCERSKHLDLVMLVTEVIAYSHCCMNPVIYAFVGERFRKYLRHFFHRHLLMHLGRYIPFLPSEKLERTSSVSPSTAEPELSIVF

[2] = biological target: C-C chemokine receptor type 5 (Homo sapiens) (UniProt P51681); experiment: Inhibition of CCR5 receptor at 10 uM
Chain of C-C chemokine receptor type 5 (Homo sapiens) (P51681 whole entry, looked up): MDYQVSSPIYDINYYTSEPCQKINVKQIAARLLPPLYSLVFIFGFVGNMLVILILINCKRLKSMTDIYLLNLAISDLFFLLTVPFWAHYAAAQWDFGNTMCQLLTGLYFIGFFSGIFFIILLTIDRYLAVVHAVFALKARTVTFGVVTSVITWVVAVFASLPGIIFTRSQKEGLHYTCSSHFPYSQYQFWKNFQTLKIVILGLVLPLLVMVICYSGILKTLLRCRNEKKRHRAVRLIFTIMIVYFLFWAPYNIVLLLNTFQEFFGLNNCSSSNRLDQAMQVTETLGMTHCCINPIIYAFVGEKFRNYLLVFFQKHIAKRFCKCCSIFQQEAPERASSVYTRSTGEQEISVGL

[3] = Oral bioavailability in cynomolgus monkey; format: ADME, organism-based, Macaca fascicularis; details: in vivo
[4] = biological target: T1, C-C chemokine receptor type 3; experiment: (§1) Antagonist activity at CCR3 receptor in human eosinophils assessed as inhibition of CCL11-induced degranulation after 4 hrs by ELISA; format: functional
Method in brief: (§2)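 Eosinophils isolated from peripheral blood of normal human volunteers; wells pre-blocked with 2.5% BSA in PBS, 2 h, 37 °C. 5 × 10^5 cells in RPMI 1640 with 0.5% BSA, with or without 0.6 nM human CCL11 and varying antagonist concentrations, incubated 4 h at 37 °C, 5% CO2. Supernatant EDN quantified by ELISA; IC50 from dose-response.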

[5] = biological target: T2, C-C chemokine receptor type 3 (Homo sapiens) (UniProt P51677); experiment: as §1; format: functional; method in brief: as §2
T2 sequence (whole entry): T1 sequence (P51677 whole entry)

[6] = biological target: T3, C-C chemokine receptor type 1 (Homo sapiens) (UniProt P32246); experiment: Inhibition of CCR1 receptor at 10 uM
T3 sequence (whole entry): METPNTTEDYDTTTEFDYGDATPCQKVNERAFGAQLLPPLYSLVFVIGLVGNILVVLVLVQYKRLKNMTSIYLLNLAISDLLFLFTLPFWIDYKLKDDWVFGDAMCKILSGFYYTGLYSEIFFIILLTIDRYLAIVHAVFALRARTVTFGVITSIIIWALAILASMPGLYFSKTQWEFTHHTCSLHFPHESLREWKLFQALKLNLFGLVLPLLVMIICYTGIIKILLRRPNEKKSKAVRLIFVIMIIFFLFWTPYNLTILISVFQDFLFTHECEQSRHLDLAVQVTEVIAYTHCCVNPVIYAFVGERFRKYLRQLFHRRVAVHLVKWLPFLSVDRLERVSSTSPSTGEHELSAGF

[7] = biological target: C-C chemokine receptor type 2 (Homo sapiens) (UniProt P41597); experiment: Inhibition of CCR2 receptor at 10 uM
Chain of C-C chemokine receptor type 2 (Homo sapiens) (P41597 whole entry, looked up): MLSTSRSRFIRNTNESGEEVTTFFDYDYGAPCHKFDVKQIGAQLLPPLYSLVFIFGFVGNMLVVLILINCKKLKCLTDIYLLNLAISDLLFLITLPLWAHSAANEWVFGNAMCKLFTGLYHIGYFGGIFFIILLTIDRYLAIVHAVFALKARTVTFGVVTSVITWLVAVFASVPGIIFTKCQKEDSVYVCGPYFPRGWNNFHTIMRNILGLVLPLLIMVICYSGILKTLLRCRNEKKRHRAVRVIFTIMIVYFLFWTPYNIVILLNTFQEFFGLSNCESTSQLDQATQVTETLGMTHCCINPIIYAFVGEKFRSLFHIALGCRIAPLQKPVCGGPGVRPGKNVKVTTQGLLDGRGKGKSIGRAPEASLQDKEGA

SMILES	IC50 [1]	also measured
O=C(Nc1cccc(OCCO)c1)N[C@@H]1CCN(Cc2ccc3cc(F)ccc3c2)C1	28 nM	–
O=C(Nc1ccccc1OCCO)N[C@@H]1CCN(Cc2ccc3cc(F)ccc3c2)C1	1.7 nM	inhibition [2]: inactive; bioavailability [3]: 22%; IC50 [4]: 0.87 nM; inhibition [5]: Dose-dependent effect; inhibition [6]: inactive; inhibition [7]: inactive
O=C(NC1CCN(S(=O)(=O)c2ccccc2O)CC1)N1CCCN(Cc2ccc3cc(F)ccc3c2)CC1	25 nM	–
O=C(NC1CCN(Cc2ccccc2)CC1)N1CCCN(Cc2ccc3cc(F)ccc3c2)CC1	380 nM	–
O=C(Nc1ccccc1OCCCO)N[C@@H]1CCN(Cc2ccc3cc(F)ccc3c2)C1	50 nM	–
COCc1ccccc1NC(=O)N[C@@H]1CCN(Cc2ccc3cc(F)ccc3c2)C1	44 nM	–
O=C(Nc1ccccc1OCCOCCO)N[C@@H]1CCN(Cc2ccc3cc(F)ccc3c2)C1	110 nM	–
CN(C)CCOc1ccccc1NC(=O)N[C@@H]1CCN(Cc2ccc3cc(F)ccc3c2)C1	50 nM	–
O=C1OC2(CCN(Cc3ccc4cc(F)ccc4c3)CC2)c2ccccc2N1Cc1ccccc1	2000 nM	–
O=C(Nc1ccccc1OCCCCO)N[C@@H]1CCN(Cc2ccc3cc(F)ccc3c2)C1	51 nM	–
O=C(NC1CCN(S(=O)(=O)c2ccccc2O)CC1)N[C@@H]1CCN(Cc2ccc3cc(F)ccc3c2)C1	2.4 nM	–
O=C(Nc1ccccc1)N[C@@H]1CCN(Cc2ccc3cc(F)ccc3c2)C1	50 nM	–

Further compounds by falling IC50 [1], results first:

IC50 [1]	SMILES	also measured
600 nM	O=C1N(CCc2ccccc2)CCC12CCN(Cc1ccc3cc(F)ccc3c1)CC2	–
190 nM	CN(C)C(=O)COc1ccccc1NC(=O)N[C@@H]1CCN(Cc2ccc3cc(F)ccc3c2)C1	–
110 nM	NC(=O)COc1ccccc1NC(=O)N[C@@H]1CCN(Cc2ccc3cc(F)ccc3c2)C1	–
71 nM	O=C(Nc1ccc(OCCO)cc1)N[C@@H]1CCN(Cc2ccc3cc(F)ccc3c2)C1	–
71 nM	COCCOc1ccccc1NC(=O)N[C@@H]1CCN(Cc2ccc3cc(F)ccc3c2)C1	–
41 nM	O=C(NC1CCCCC1)N[C@@H]1CCN(Cc2ccc3cc(F)ccc3c2)C1	–
24 nM	O=C(Nc1ccccc1CCCO)N[C@@H]1CCN(Cc2ccc3cc(F)ccc3c2)C1	–
14 nM	CS(=O)(=O)N1CCC(NC(=O)N[C@@H]2CCN(Cc3ccc4cc(F)ccc4c3)C2)CC1	–
12 nM	O=C(Nc1ccccc1CCO)N[C@@H]1CCN(Cc2ccc3cc(F)ccc3c2)C1	–
9.9 nM	O=C(Nc1ccccc1COCCO)N[C@@H]1CCN(Cc2ccc3cc(F)ccc3c2)C1	–
